Compound activity deposited in PubChem by several laboratories.
A selection: hits, their analogues and other compounds. The true share with any hit is near 3.8%.
MC4R antag cAMP – blocks human MC4R cAMP signaling; 0.48% of 360,000 active; AID 540295; MC4R-expressing cells, MTII-stimulated cAMP, LANCE TR-FRET; inhibition, % at 6.5 µM; P32245;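 active = inhibition above its plate's cutoff, the mean of tested wells on that plate plus 3 SD, cut at about 29% in these data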
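material = U2OS cells stably expressing human melanocortin 4 receptor (MC4R) | also added = Melanotan II challenge | dosing = single nominal compound dose of 6.5 µM | detection = TR-FRET with Eu-cAMP and labeled anti-cAMP, 671 nm | replication = singlicate | timing = compound 30 min, challenge 1 h, detection 1 h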
MC4R ag barr – activates human MC4R beta-arrestin recruitment. P32245. U2OS MC4R beta-arrestin complementation, luminescence; percent of melanotan II response, DMSO zero. activation, % at 8.9 µM. 0.98% of 360,000 active. AID 540308;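 active = activation above a per-plate cutoff, the mean activation of sample wells on that plate plus 3 SD, cut at about 8% in these data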
TMEM16A act – activators or potentiators of mouse TMEM16A chloride channel | 0.3% of 340,000 active | Q8BHY3 | HEK293 TMEM16A/YFP-H148Q/I152L, iodide quench fluorescence; stronger effect = lower value | B-score at 10 µM;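 active = fluorescence-ratio B-score plate-corrected deviation score at least 3 library SD below zero, with starting fluorescence score within 5 deviations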;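 note: channel opened by trigger with iodide after compound preincubation; score built on the fluorescence ratio of max minus min over baseline; more negative score means more quench and so TMEM16A activation or potentiation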
Target sequence (Q8BHY3 whole entry, looked up): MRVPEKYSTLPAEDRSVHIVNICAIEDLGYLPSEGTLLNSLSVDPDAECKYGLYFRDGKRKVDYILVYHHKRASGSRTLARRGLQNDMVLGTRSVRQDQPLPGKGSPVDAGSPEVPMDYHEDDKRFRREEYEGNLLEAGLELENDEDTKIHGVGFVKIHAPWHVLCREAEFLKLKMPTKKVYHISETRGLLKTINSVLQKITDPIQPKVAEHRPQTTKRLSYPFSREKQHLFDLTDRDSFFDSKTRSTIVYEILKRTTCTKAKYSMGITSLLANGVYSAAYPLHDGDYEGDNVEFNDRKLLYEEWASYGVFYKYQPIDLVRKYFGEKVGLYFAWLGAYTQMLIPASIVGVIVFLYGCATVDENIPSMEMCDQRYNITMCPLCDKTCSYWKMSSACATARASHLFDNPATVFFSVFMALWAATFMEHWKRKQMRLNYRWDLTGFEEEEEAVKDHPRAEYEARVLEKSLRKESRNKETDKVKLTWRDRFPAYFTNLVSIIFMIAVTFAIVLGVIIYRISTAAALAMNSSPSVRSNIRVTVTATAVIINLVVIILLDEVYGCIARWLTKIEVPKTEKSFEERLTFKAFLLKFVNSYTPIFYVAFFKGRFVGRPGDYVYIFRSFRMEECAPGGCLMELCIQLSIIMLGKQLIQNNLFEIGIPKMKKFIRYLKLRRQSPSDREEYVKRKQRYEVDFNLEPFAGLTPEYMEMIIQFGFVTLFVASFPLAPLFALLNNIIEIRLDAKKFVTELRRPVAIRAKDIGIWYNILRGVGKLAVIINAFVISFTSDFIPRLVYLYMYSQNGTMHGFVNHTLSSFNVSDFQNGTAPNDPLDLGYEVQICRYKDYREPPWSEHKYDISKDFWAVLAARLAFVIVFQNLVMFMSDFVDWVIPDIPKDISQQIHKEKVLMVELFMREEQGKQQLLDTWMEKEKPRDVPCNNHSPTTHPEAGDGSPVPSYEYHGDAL
Beta cell apopt – blocks beta cell apoptosis; 0.8% of 300,000 active; protection from apoptosis, % (concentration not given with the values); INS-1E cytokine-induced death, ATP luminescence, 48 h; percent of positive-control rescue, neutral wells zero; AID 435005;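 active = Every replicate reaches about 75%, or at least half do and their mean reaches it too, limit read from the data; inconclusive = At least half of replicates reach the limit but their mean does not; inactive = Under half of replicates reach the limit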;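 note: higher means more ATP so stronger rescue from cytokine killing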
CSC inhib – cancer stem cell inhibition | cancer stem cell-like cells viability, luminescence | inhibition, % at 7.5 µM | 1.1% of 300,000 active; in the data active = inhibition above about 75%; inconclusive = no clear call, values can overlap the other calls; tested in HMLE shEcad cells
TMEM16A inh – inhibitors of mouse TMEM16A calcium-activated chloride channel; 1.2% of 310,000 active; HEK293 TMEM16A/YFP iodide influx fluorescence, ionomycin; normalized B-score (activity score, 25-100; higher = stronger inhibition) at 10 µM;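 active = ratio plate-corrected score three or more library SD toward inhibition, starting fluorescence score within five deviations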;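 note: score derived from kinetic fluorescence span divided by baseline fluorescence per well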
Each line names hits and unclear results; the compound was inactive in the other large screens.

CC1Cc2cc(/C(O)=C3/C(=O)C(=O)N(CCN4CCOCC4)C3c3ccc(N(C)C)cc3)ccc2O1 (stereo unspecified)	none
O=C(Cc1ccccc1F)Nc1cccc(S(=O)(=O)N2CCOCC2)c1	none (no result: CSC inhib, TMEM16A inh)
Cc1cc(C)c[n+](C2=C([O-])c3ccccc3C(=O)/C2=N\S(=O)(=O)c2cccs2)c1	Beta cell apopt 107
Cc1sc2nc(SCC(=O)NCc3ccco3)n(C)c(=O)c2c1C	none
COc1ccc(-c2csc(NC(=O)c3cccs3)c2C(=O)O)cc1OC	TMEM16A act -41
C#CCOCCOCCOCCNc1nc(N2CCN(C(=O)[C@H](CCC(=O)O)n3cc([C@@H](N)[C@H](C)CC)nn3)CC2)nc(N2CCN(C(=O)[C@H](CCCCN)n3cc([C@@H](N)CC(N)=O)nn3)CC2)n1	none (no result: TMEM16A act, CSC inhib, TMEM16A inh)
CC1CCCC(NC(=O)COC(=O)c2cc3ccccc3oc2=O)C1C (stereo unspecified)	none (no result: TMEM16A inh)
Cc1noc(C)c1C(=O)Nc1nc(-c2ccc([N+](=O)[O-])cc2)cs1	none
CC(=O)c1ccc(Nc2nc(C(N)C3CCCCC3)cs2)cc1 (stereo unspecified)	none (no result: TMEM16A act, Beta cell apopt, CSC inhib, TMEM16A inh)
Cc1ccc2c(c1)c1c3n2CCCNC3CCC1 (stereo unspecified)	none
Nc1c(C(=O)Nc2ccc3c(c2)OCCO3)nnn1Cc1ccccc1Cl	Beta cell apopt 92.7
CC1CCN(C(=O)CSc2nnc(CNc3ccc(F)cc3)n2Cc2ccco2)CC1	none
O=C(c1ccco1)c1coc2c1cc(O)c1ccccc12	Beta cell apopt 100
O=C(Cn1ncc(Cl)c(Cl)c1=O)c1ccc2c(c1)OCCO2	Beta cell apopt 113, CSC inhib 112 (no result: TMEM16A inh)
CC(=O)Nc1sc2c(c1-c1nc3ccccc3s1)CCN(C(C)C)C2	Beta cell apopt 100
CC(C)Cn1c(CN2CCCCC2C)nc2c1c(=O)n(C)c(=O)n2C (stereo unspecified)	TMEM16A act -8.2
Cc1ccccc1NC(=O)CN1C(=O)NC2(CCCCCCC2)C1=O	none (no result: Beta cell apopt, CSC inhib, TMEM16A inh)
O=C(NCCC(=O)N(Cc1ccco1)Cc1cccs1)c1ccc([N+](=O)[O-])cc1	none (no result: Beta cell apopt, CSC inhib, TMEM16A inh)
O=C(CSc1nc2cc(Cl)ccc2s1)NC1CCCc2ccccc21 (stereo unspecified)	none
O=C(O)c1ccc(N/N=C/C2=C(N3CCOCC3)C(=C\c3ccccc3)/CC2)cc1	MC4R antag cAMP 29
CCCCCc1cc(=O)oc2c(C(CCN3CCCC(C)C3)c3ccc(N(C)C)cc3)c(OC)cc(OC)c12 (stereo unspecified)	CSC inhib 109
COc1ccc(-c2csc(N3CCN(c4cc(C)nc5ccccc45)CC3)n2)cc1OC	CSC inhib 95.5
COCc1cc(=O)[nH]c(Nc2nc(C)c3ccccc3n2)n1	none
O=C(C[C@@H]1C/C=C\C[C@H](NC(=O)OCC2c3ccccc3-c3ccccc32)C(=O)OC[C@H]2CCCN2C1=O)NCCO	none (no result: Beta cell apopt, CSC inhib, TMEM16A inh)
Cc1ccc(Cn2c(C)c(C(=O)NCc3ccc4c(c3)OCO4)sc2=O)cc1	none (no result: TMEM16A act, Beta cell apopt, CSC inhib, TMEM16A inh)
COc1ccccc1C(CNC(=O)C1CCN(C(=O)Nc2ccccc2)CC1)N1CCCC1 (stereo unspecified)	none (no result: Beta cell apopt, CSC inhib, TMEM16A inh)
COc1ccccc1C(=O)Nc1nc(-c2ccc(S(=O)(=O)N3CCOCC3)cc2)cs1	Beta cell apopt 85, TMEM16A inh 100
O=C(NCCc1ccc(Cl)cc1)c1ccc2c(c1)OCCO2	none (no result: Beta cell apopt, CSC inhib)
CCOc1ccc(OCc2ccc(C(=O)N/N=C(\C)c3ccccn3)cc2)cc1	Beta cell apopt 102
CC1=C(/C=C/C(C)=C/C=C/C(C)=C/C(=O)Nc2ccc(O)cc2)C(C)(C)CCC1	CSC inhib 104 (no result: TMEM16A inh)
COc1cc(/C=C2/C(=N)N3C=CSC3=NC2=O)ccc1OCCCOc1cc(C)ccc1C	MC4R ag barr 31
COc1cc(OC)cc(C(=O)Nc2ccc(NC(=O)c3ccco3)c(Cl)c2)c1	none
CCn1c(CSCc2ccc(C)cc2)nnc1SCC(=O)N1CCN(c2ccccc2)CC1	TMEM16A inh 25
O=C(N/N=C/c1ccc([N+](=O)[O-])o1)c1cc(-c2ccc(-c3ccccc3)cc2)nc2ccccc12	CSC inhib 78
CC(=O)NC(c1ccc(C(C)C)cc1)c1c(O)ccc2ccccc12 (stereo unspecified)	none
O=C(Nc1ccc(Br)cn1)c1ccc(COc2c(F)c(F)cc(F)c2F)o1	MC4R ag barr 8.4 (no result: CSC inhib, TMEM16A inh)
CCCn1c(=O)[nH]c(=O)c2c1nc(-c1cc([N+](=O)[O-])ccc1Cl)n2CCOC	none (no result: Beta cell apopt)
Cc1csc2ncnc(N3CCN(S(=O)(=O)c4cccc(C(F)(F)F)c4)CC3)c12	Beta cell apopt 95, TMEM16A inh 100
Cc1ccc2nc(-c3ccc(NC(=O)Cc4cccs4)cc3)[nH]c2c1	MC4R ag barr 9.4
Cc1ccc(NC(=O)CSc2nnc(-c3ccoc3C)n2CCCN(C)C)cc1Cl	none
Cc1ccc(Cl)c(NC(=O)COC(=O)c2nn(-c3ccccc3)cc2O)c1Cl	none (no result: TMEM16A inh)
C[C@H](CO)N1C[C@H](C)[C@@H](CN(C)S(=O)(=O)c2ccc(F)cc2)Oc2ccc(NC(=O)Nc3ccccc3)cc2C1=O	none (no result: TMEM16A inh)
N/C(=N\OC(=O)COc1ccc2ccccc2c1Br)c1ccccn1	none
CC(C)NC1=C(Cl)C(=O)c2ccccc2C1=O	none
O=[N+]([O-])c1ccc(N=NN(CCO)CCO)cc1	none
CCSc1nnc(NC(=O)c2cccc(S(=O)(=O)N(C)c3ccc(C)cc3)c2)s1	TMEM16A inh 25
O=C(NC(C(=O)N/N=C/c1cccnc1)c1n[nH]c(=O)c2ccccc12)c1ccccc1 (stereo unspecified)	TMEM16A act -6.4
CCN(C(=O)COC(=O)c1ccccc1Nc1ccccc1)c1c(N)n(Cc2ccccc2)c(=O)[nH]c1=O	none (no result: Beta cell apopt, CSC inhib, TMEM16A inh)
CCCCNC(=O)c1cccnc1SCC(=O)Nc1ccccc1OC	none
COc1ccccc1N(C)S(=O)(=O)c1ccc(C(=O)NCc2ccccc2CN2CCCC2)cc1	none (no result: TMEM16A act, Beta cell apopt, CSC inhib, TMEM16A inh)
N=c1c2c(ncn1Cc1ccco1)Oc1c(ccc3ccccc13)C2c1ccccc1 (stereo unspecified)	CSC inhib 102 (no result: Beta cell apopt)
CC(C)CCNC(=O)[C@H](Cc1ccccc1)N1Cc2ccccc2C1=O	none
O=S1(=O)C=C(Sc2nnc(-c3ccccc3)o2)c2ccccc21	Beta cell apopt 105, CSC inhib 108
O=[N+]([O-])c1ccc(N=Nc2ncc[nH]2)cc1	CSC inhib 81
C/C(=C\c1ccc(C(=O)O)cc1)c1ccc2c(c1)C(C)(C)CCC2(C)C	CSC inhib 101
Cc1cc(C)c(NC(=O)COC(=O)c2cccc3c2C(=O)c2ccccc2C3=O)c(C)c1	none
C/C(=N\Nc1cc(N2CCOCC2)nc(C)n1)c1cccc([N+](=O)[O-])c1	none
C#CCOCCOCCOCCNc1nc(N2CCN(C(=O)CCCCCCCCCCNC(=O)[C@H](CCCCN)n3cc(CCCC(=O)O)nn3)CC2)nc(N2CCN(C(=O)CCCCCCCCCCNC(=O)[C@H](CCCN=C(N)N)n3cc(C[C@@H](C)CC)nn3)CC2)n1	TMEM16A act -16, TMEM16A inh 100
O=C(COC(=O)c1ccccc1NS(=O)(=O)c1ccc(Cl)cc1)NCc1ccccc1	TMEM16A inh 100
CN(c1ccccc1)S(=O)(=O)c1cccc(C(=O)NNC(=O)c2ccccc2)c1	TMEM16A inh 25
